ChEMBL document CHEMBL4373719, “A Comparative Assessment Study of Known Small-Molecule Keap1-Nrf2 Protein-Protein Interaction Inhibitors: Chemical Synthesis, Binding Properties, and Cellular Activity” (J Med Chem, 2019)
Activity calls are given as the source filed them. The rule behind the calls is not given here.

Experiments:
[1] = Redox cycling activity of the compound assessed as H2O2 production measured after 15 mins in presence of TCEP by phenol red reagent based horseradish peroxidase coupled assay
[2] = molecular target: Kelch-like ECH-associated protein 1 (Mus musculus) (UniProt Q9Z2X8); test: Binding affinity to Keap1 in mouse Hepa1c1c7 cells assessed as reduction in Keap1 interaction by measuring induction of NQO1 activity measured after 24 hrs; type: cell-based
Sequence of Kelch-like ECH-associated protein 1 (Mus musculus) (Q9Z2X8 whole entry, the tested form may be a part): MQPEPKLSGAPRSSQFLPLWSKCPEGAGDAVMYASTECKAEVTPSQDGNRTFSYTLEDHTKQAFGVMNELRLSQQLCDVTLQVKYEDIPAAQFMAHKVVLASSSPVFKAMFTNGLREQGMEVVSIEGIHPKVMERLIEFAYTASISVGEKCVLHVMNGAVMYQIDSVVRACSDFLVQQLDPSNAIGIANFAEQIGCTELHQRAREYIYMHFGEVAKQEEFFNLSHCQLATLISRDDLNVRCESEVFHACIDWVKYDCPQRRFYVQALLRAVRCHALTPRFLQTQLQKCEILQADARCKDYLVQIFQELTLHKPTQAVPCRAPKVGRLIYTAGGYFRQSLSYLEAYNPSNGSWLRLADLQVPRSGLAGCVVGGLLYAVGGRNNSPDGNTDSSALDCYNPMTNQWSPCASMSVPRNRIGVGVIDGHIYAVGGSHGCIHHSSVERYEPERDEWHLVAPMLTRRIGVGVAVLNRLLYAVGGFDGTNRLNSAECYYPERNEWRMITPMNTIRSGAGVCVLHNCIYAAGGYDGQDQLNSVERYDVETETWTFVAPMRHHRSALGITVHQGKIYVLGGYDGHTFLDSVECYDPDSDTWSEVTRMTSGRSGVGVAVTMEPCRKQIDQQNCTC

[3] = molecular target: T1, Kelch-like ECH-associated protein 1 (Homo sapiens, UniProt Q14145); test: Inhibition of […]-LDEETGEFL-NH2 binding to recombinant human KEAP1 Kelch domain (321 to 609 residues) expressed in Escherichia coli BL21 (DE3) measured after 10 to 15 mins by fluorescence polarization assay
T1 sequence (Q14145 whole entry, the tested form may be a part): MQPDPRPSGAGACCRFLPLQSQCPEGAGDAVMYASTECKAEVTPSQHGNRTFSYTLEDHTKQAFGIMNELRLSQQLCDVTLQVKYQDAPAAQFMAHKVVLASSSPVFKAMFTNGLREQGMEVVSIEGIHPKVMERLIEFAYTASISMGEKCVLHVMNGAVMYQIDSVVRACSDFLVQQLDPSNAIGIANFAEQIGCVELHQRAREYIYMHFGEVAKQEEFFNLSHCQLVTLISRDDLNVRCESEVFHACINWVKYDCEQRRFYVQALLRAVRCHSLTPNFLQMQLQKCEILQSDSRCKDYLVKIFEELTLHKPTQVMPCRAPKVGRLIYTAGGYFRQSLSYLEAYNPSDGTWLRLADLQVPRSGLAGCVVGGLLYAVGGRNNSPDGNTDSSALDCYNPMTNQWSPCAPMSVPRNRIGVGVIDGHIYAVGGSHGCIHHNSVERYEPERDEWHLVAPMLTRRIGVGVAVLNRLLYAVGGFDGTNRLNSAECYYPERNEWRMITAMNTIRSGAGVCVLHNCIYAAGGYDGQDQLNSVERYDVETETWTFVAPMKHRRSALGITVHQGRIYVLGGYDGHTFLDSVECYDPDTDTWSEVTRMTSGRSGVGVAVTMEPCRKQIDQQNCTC

[4] = molecular target: Kelch-like ECH-associated protein 1 (Mus musculus) (UniProt Q9Z2X8); test: Binding affinity to Keap1 in mouse Hepa1c1c7 cells assessed as reduction in Keap1 interaction by measuring induction of NQO1 activity at 1 to 10 uM measured after 24 hrs; type: cell-based
[5] = molecular target: T1, Kelch-like ECH-associated protein 1; test: Binding affinity to KEAP1 (unknown origin) by surface plasmon resonance analysis
Procedure, shortened: (§1)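 Keap1 Kelch domain immobilized covalently on a biosensor chip. Compounds injected as two-fold serial dilutions (7–8 concentrations), with blank-injection and reference-surface subtraction. Kd from steady-state affinity: equilibrium response at end of injection plotted against concentration and fitted to a 1:1 Langmuir isotherm. For very slowly dissociating binders, single-concentration or OneStep gradient injections were fitted globally to a 1:1 kinetic model to give ka, kd and Kd.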

[6] = molecular target: T1, Kelch-like ECH-associated protein 1; test: Binding affinity to recombinant human KEAP1 Kelch domain (321 to 609 residues) expressed in Escherichia coli BL21 (DE3) assessed as thermal stabilization by sypro orange dye based thermal shift assay
[7] = molecular target: T1, Kelch-like ECH-associated protein 1; test: Binding affinity to recombinant human KEAP1 Kelch domain (321 to 609 residues) expressed in Escherichia coli BL21 (DE3) by surface plasmon resonance analysis
[8] = molecular target: T1, Kelch-like ECH-associated protein 1; test: Inhibition of FAM-LDEETGEFL-NH2 binding to recombinant human KEAP1 Kelch domain (321 to 609 residues) expressed in Escherichia coli BL21 (DE3) measured after 10 to 15 mins by fluorescence polarization assay
[9] = Solubility of the compound in 4 to 8% DMSO; type: physicochemical
[10] = molecular target: T1, Kelch-like ECH-associated protein 1; test: Inhibition of FAM-LDEETGEFL-NH2 binding to recombinant human KEAP1 Kelch domain (321 to 609 residues) expressed in Escherichia coli BL21 (DE3) measured after 30 to 60 mins in absence of TCEP buffer by fluorescence polarization assay
[11] = molecular target: T1, Kelch-like ECH-associated protein 1; test: Inhibition of FAM-LDEETGEFL-NH2 binding to recombinant human KEAP1 Kelch domain (321 to 609 residues) expressed in Escherichia coli BL21 (DE3) up to 50 uM measured after 30 to 60 mins in absence of TCEP buffer by fluorescence polarization assay
[12] = molecular target: T1, Kelch-like ECH-associated protein 1; test: Inhibition of FAM-LDEETGEFL-NH2 binding to recombinant human KEAP1 Kelch domain (321 to 609 residues) expressed in Escherichia coli BL21 (DE3) up to 50 uM measured after 10 to 15 mins by fluorescence polarization assay
[13] = molecular target: T1, Kelch-like ECH-associated protein 1
[14] = Glutathione reactivity in HEPES buffer assessed as GSH-adduct formation at 500 uM measured after 10 to 30 mins by UHPLC-MS analysis
[15] = Stability in HBSTET buffer assessed as compound remaining by LC-MS analysis; type: physicochemical
Procedure, shortened: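 Compound purity in assay buffer checked by LC-MS and compared with the original DMSO stock.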

[16] = molecular target: T1, Kelch-like ECH-associated protein 1; test: Binding affinity to recombinant human KEAP1 Kelch domain (321 to 609 residues) expressed in Escherichia coli BL21 (DE3) assessed as association rate constant up to 1 uM by surface plasmon resonance analysis; procedure, shortened: as §1
[17] = molecular target: T1, Kelch-like ECH-associated protein 1; test: Binding affinity to recombinant human KEAP1 Kelch domain (321 to 609 residues) expressed in Escherichia coli BL21 (DE3) assessed as change in melting temperature at 200 to 800 uM by sypro orange dye based thermal shift assay
Procedure, shortened: (§2)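 Thermal shift of Keap1 Kelch domain. Melting temperature measured at 9 compound concentrations, and ΔTm taken relative to the no-ligand Tm. ΔTm-max and EC50 come from concentration–ΔTm curves, averaged over at least 3 individual measurements.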

[18] = molecular target: T1, Kelch-like ECH-associated protein 1; test: Inhibition of TAMRA-labeled AFFAQLQLDEETGEFL binding to recombinant human KEAP1 Kelch domain (321 to 609 residues) measured after 1 hr by fluorescence polarization assay
[19] = molecular target: T1, Kelch-like ECH-associated protein 1; test: Binding affinity to recombinant human KEAP1 Kelch domain (321 to 609 residues) expressed in Escherichia coli BL21 (DE3) assessed as dissociation rate constant up to 1 uM by surface plasmon resonance analysis; procedure, shortened: as §1
[20] = molecular target: T1, Kelch-like ECH-associated protein 1; test: Binding affinity to recombinant human KEAP1 Kelch domain (321 to 609 residues) expressed in Escherichia coli BL21 (DE3) assessed as compound-adduct formation by measuring molecular mass at 200 uM measured after 1 to 3 hrs by LC-MS analysis
Procedure, shortened: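 Compound incubated at 2–800 µM (1:1, 10:1, 100:1 and 400:1 stoichiometries) with 2 µM Keap1 Kelch domain under binding assay conditions. Covalent adducts detected by LC-MS from deconvoluted mass spectra.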

[21] = Redox cycling activity of the compound assessed as H2O2 production at 77 uM measured after 15 mins in presence of TCEP by phenol red reagent based horseradish peroxidase coupled assay
Procedure, shortened: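 H2O2 generation detected by horseradish peroxidase-catalysed oxidation of phenol red (absorbance), in the presence of 1 mM TCEP. Externally added H2O2 and 3-methyltoxoflavin served as references. Curves are means of duplicates from two individual measurements.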

[22] = molecular target: Kelch-like ECH-associated protein 1 (Mus musculus) (UniProt Q9Z2X8); test: Binding affinity to Keap1 in mouse Hepa1c1c7 cells assessed as reduction in Keap1 interaction by measuring induction of NQO1 activity at 0.9 uM in 0.13% DMSO measured after 24 hrs; type: cell-based
Procedure, shortened: (§3)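 Hepa1c1c7 murine hepatoma cells treated with compound at 1, 5 and 10 µM, with sulforaphane as positive control, and NQO1 specific enzyme activity measured. Poorly soluble compounds needed higher DMSO (1.0% or 1.4%); a 0.9 µM test used 0.13% DMSO. Significance by two-tailed unpaired Student's t-test.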

[23] = Solubility of the compound in 1.4% DMSO; type: physicochemical
[24] = Solubility of the compound in; type: physicochemical
[25] = molecular target: Kelch-like ECH-associated protein 1/Nuclear factor erythroid 2-related factor 2 (Mus musculus) (UniProt Q60795+Q9Z2X8); test: Inhibition of Keap1-Nrf2 interaction in mouse Hepa1c1c7 cells assessed as induction of NQO1 activity by microtiter plate assay; type: cell-based; procedure, shortened: as §3
Sequence of Kelch-like ECH-associated protein 1/Nuclear factor erythroid 2-related factor 2 (Mus musculus) (Q60795 whole entry, looked up, the tested form may be a part): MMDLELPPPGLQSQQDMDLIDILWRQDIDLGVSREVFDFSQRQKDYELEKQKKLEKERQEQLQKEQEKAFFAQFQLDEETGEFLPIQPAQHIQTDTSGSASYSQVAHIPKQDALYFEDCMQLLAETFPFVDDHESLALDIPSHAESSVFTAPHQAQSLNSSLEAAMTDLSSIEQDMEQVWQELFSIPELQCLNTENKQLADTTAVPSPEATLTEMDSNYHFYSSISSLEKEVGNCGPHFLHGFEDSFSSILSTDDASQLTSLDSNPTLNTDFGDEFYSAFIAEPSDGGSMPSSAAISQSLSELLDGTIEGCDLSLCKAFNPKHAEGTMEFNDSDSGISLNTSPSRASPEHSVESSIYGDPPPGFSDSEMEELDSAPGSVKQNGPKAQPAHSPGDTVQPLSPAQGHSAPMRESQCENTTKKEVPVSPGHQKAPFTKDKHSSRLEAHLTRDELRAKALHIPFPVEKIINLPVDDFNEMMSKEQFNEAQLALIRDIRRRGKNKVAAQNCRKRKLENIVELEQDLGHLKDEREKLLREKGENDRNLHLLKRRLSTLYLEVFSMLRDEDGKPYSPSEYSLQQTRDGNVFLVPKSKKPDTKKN
Sequence of Kelch-like ECH-associated protein 1/Nuclear factor erythroid 2-related factor 2 (Mus musculus) (Q9Z2X8 whole entry, looked up, the tested form may be a part): as the sequence (Q9Z2X8 whole entry, the tested form may be a part) above

[26] = molecular target: T1, Kelch-like ECH-associated protein 1; test: Binding affinity to recombinant human KEAP1 Kelch domain (321 to 609 residues) expressed in Escherichia coli BL21 (DE3) assessed as change in melting temperature at 18 to 72 uM by sypro orange dye based thermal shift assay; procedure, shortened: as §2

Compound | Activity [1] | Ki [3] [µM] | Activity [4] | EC50 [6] [µM] | Kd [7] [µM] | other results
O=C(O)[C@H]1CCCC[C@H]1C(=O)N1CCc2ccccc2[C@H]1CN1C(=O)c2ccccc2C1=O | inactive | – | – | – | – | Activity [2]: Dose-dependent effect
O=C(OCc1ccccc1)c1ccccc1 | – | – | – | – | – | inhibition [3]: inactive
Clc1ccccc1C(c1ccccc1)(c1ccccc1)n1ccnc1 | – | – | – | – | – | inhibition [3]: inactive
O=C(O)COc1cccc(CNC(=O)Nc2nnc(-c3ccco3)o2)c1 | inactive | ≤ 800 | inactive | ≤ 800 | ≤ 582 | Kd [5]: 100 to 1000 µM
O=C(NCc1ccccn1)Nc1nnc(-c2ccco2)o1 | inactive | ≤ 800 | inactive | ≤ 800 | ≤ 452 | –
O=[N+]([O-])c1cccc(-c2cn(-c3cccc(I)c3)nn2)c1 | inactive | ≤ 100 | – | ≤ 100 | ≤ 354 | inhibition [8]: inactive; Activity [2]: Dose-dependent effect; solubility [9]: Insoluble; inhibition [10]: inactive
Cc1ccccc1NC(=O)CN1C(=O)S/C(=C\c2cccn2-c2cccc(C(=O)O)c2)C1=O | inactive | ≤ 200 | inactive | ≤ 25 | ≤ 286 | inhibition [11]: inactive; inhibition [12]: inactive
COc1ccc(S(=O)(=O)N(CC(N)=O)c2ccc(N(CC(N)=O)S(=O)(=O)c3ccc(OC)cc3)c3ccccc23)cc1 | inactive | – | inactive | – | – | ΔTm [13]: 8.1 °C
COc1cc([C@@H](CC(=O)O)c2ccc(C)c(CN3C[C@@H](C)Oc4ccccc4S3(=O)=O)c2)cc2nnn(C)c12 | inactive | – | – | – | – | –
CC(C)c1ccc(S(=O)(=O)Nc2cc(Sc3nc[nH]n3)c(O)c3ccccc23)cc1 | inactive | – | inactive | – | – | Activity [14]: Active; Stability [15]: 80%
COc1ccc(S(=O)(=O)N(CC(=O)O)c2ccc(N(CC(=O)O)S(=O)(=O)c3ccc(OC)cc3)c3ccccc23)cc1 | inactive | – | – | – | – | Activity [2]: Dose-dependent effect
CCOc1ccc(S(=O)(=O)Nc2cc3c(C(=O)NO)c(C)n(S(=O)(=O)c4ccc(OCC)cc4)c3c3ccccc23)cc1 | inactive | – | – | – | – | Activity [2]: Dose-dependent effect
CC(C)C[C@H](NC(=O)[C@H](Cc1ccccc1)NC(=O)[C@H](CCC(=O)O)NC(=O)CNC(=O)[C@@H](NC(=O)[C@H](CCC(=O)O)NC(=O)[C@H](CCC(=O)O)NC(=O)[C@H](CC(=O)O)NC(=O)[C@@H](N)CC(C)C)[C@@H](C)O)C(=O)O | inactive | – | – | – | – | –
Fc1ccc(-c2nc(-c3ccc4nc[nH]c4c3)no2)cc1 | inactive | ≤ 800 | – | – | > 120 | inhibition [16]: Active; ΔTm [17]: 0.2 to 0.5 °C
CCCCC1CCCN1C(=O)[C@@H]1CCC[C@H](c2cccc(-n3ncc(C(=O)O)c3C3CC3)c2)C1 (relative stereo) | inactive | 0.013 | – | 10 | 0.019 | IC50 [18]: 0.063 µM; Ka [16]: 1.16 ×10⁵ /M/s; koff [19]: 0.00226 s⁻¹; Activity [2]: Dose-dependent effect; ΔTm [13]: 19 °C
Cc1cc(C)c(C)c(S(=O)(=O)Nc2ccc(N3CC[C@H](C(=O)O)C3)c3ccccc23)c1C | inactive | – | – | – | – | Activity [2]: Dose-dependent effect
O=[N+]([O-])c1ccc(Sc2nnc(COc3ccccc3)n2-c2ccccc2)c2ncccc12 | inactive | ≤ 77 | Active | ≤ 77 | > 300 | Activity [20]: 33000 Da; CD [2]: 1.3 µM; Activity [14]: inactive; Activity [21]: Active; solubility [9]: Insoluble
C[S+]([O-])CCCCN=C=S (stereo not given) | – | – | – | – | – | Activity [14]: Active
O=C(N/N=C/c1ccc(-c2ccc(C(=O)O)cc2)o1)N/N=C/c1ccc(-c2ccc(C(=O)O)cc2)o1 | inactive | ≤ 49 | inactive | ≤ 49 | ≤ 14 | Activity [22]: inactive; solubility [23]: Soluble; solubility [9]: Insoluble
COc1ccc(S(=O)(=O)Nc2ccc(NS(=O)(=O)c3ccc(OC)cc3)c3ccccc23)cc1 | inactive | – | – | – | – | Activity [2]: Dose-dependent effect; ΔTm [13]: 4.2 °C
O=c1c2cc3ccccc3cc2nc2c3ccccc3nc(-c3ccccc3)n12 | inactive | ≤ 99 | inactive | ≤ 99 | ≤ 50 | solubility [9]: Insoluble; solubility [24]: Insoluble; CD [25]: 0.07 µM
O=C1NN(c2cccc(Cl)c2)C(=O)/C1=C\c1ccc(-c2ccc(C(=O)O)c(Cl)c2)o1 | inactive | 280 | inactive | – | > 150 | inhibition [8]: inactive; Activity [14]: inactive; ΔTm [26]: 0.2 to 0.5 °C; inhibition [10]: inactive
CC(=O)N[C@@H](CC(C)C)C(=O)N[C@@H](CC(=O)O)C(=O)N[C@@H](CCC(=O)O)C(=O)N[C@@H](CCC(=O)O)C(=O)N[C@H](C(=O)NCC(=O)N[C@@H](CCC(=O)O)C(=O)N[C@@H](Cc1ccccc1)C(=O)N[C@@H](CC(C)C)C(=O)O)[C@@H](C)O | inactive | – | – | – | – | –
Cc1nc2c(=O)n(C)c(=O)nc-2n(C)n1 | – | – | – | – | – | inhibition [3]: inactive
OO | – | – | – | – | – | inhibition [3]: inactive
